Screens as filed in PubChem.
HMGR II inh: inhibitors of E. faecalis class II HMGR, primary screen, biochemical, Enterococcus faecalis; purified E. faecalis HMGR, NADPH absorbance 340 nm kinetic; inhibition, % at 10 µM; actives 0.41% (n = 190,000); AID 1066, 2008;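 active means inhibition above a set limit, the median over all tested compounds plus 3 SD, cut at about 9.5% in these data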;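 further: enzyme runs in reverse so mevalonate oxidation gives rising NADPH absorbance; 0% = complete reaction with DMSO and 100% = background rate lacking mevalonate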
Rad51 HR inh: human RAD51 strand exchange inhibitors, primary screen, biochemical, fluorescence | actives 0.085% (n = 200,000) | DNA repair protein RAD51 homolog 1 (Homo sapiens), Q06609 | AID 1385, 2008 | inhibition, % at 10 µM | hRad51 DNA strand exchange, fluorescence dequenching;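 active means inhibition above 40% at the single screening dose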;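 further: 0% = DMSO control wells and 100% = blanks with heterologous ssDNA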
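Read-out basis: percent inhibition relative to plate controls and blanks / Assay system: human Rad51 nucleoprotein filaments preassembled on unlabelled ssDNA / Timing: filaments 15 min 37 °C, then compound 30 min / Control set: per-plate controls and blanks / Technique: fluorescence dequenching at 485/520 nm / Compound: 10 µM final, single point / Also added: Fluorescein- and BHQ1-tagged 47-mer duplex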
S1P3 antag-1: S1P3 receptor antagonists, primary screen, cell-based; CHO S1P3 NFAT-BLA reporter, FRET fluorescence, antagonist mode; inhibition, % at 4.98 µM; actives 0.27% (n = 170,000); AID 485, 2006;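 active means inhibition above the plate cutoff, the mean inhibition of test wells on that plate plus 3 SD, cut at about 28% in these data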;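 further: cells challenged with S1P at its EC80 of 0.8 µM; blue over green emission ratio from cleaved BLA substrate after 4 h stimulation; 0% = S1P-stimulated wells and 100% = unstimulated DMSO-only wells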
S1P4 agonist: S1P4 receptor agonists, primary screen, cell-based; Sphingosine 1-phosphate receptor 4 (Homo sapiens), O95977; S1P4-expressing cell line, agonist reporter assay; activation, % at 4.98 µM; actives 0.35% (n = 220,000); AID 1509, 2009; in the data active means activation above about 11%;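 further: 0% = DMSO vehicle and 100% = reference agonist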
S1P4 antagonist: S1P4 receptor antagonists, primary screen, cell-based. S1P4-expressing cells, antagonist mode, reporter read-out. inhibition, % at 4.98 µM. actives 0.26% (n = 220,000). AID 1510, 2009; in the data active means inhibition above about 29%;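 further: 0% = wells stimulated with agonist and 100% = vehicle wells without agonist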
Calb biofilm kill: clotrimazole potentiators killing C. albicans biofilm, primary screen, 4-compound mixtures. inhibition, % at 7.6 µM. C. albicans biofilm persisters + clotrimazole, fluorescence viability; primary screen in compound mixtures of four per well. AID 1242, 2008. actives 0.02% (n = 120,000);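 active means inhibition above 30.3% in the primary screen of four-compound pools, then above 30% when the compound was retested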;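 further: compounds exposed to preformed 24 h biofilms for 48 h; 0% = untreated biofilm control and 100% = clotrimazole plus chlorhexidine kill blank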
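Assay system: C. albicans biofilms / Medium: RPMI/MOPS medium, pH 7.0 / Schedule: biofilm formation 24 h, compound exposure 48 h, 37 °C / Measured by: Alamar Blue fluorescence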
S1P3 antag-2: S1P3 receptor antagonists, retest, confirmation, cell-based; AID 1429, 2008; CHO S1P3 NFAT-BLA reporter, FRET, antagonist mode; inhibition, % at 4.98 µM; shares compounds with S1P3 antag-1; actives 30% (n = 240);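 active means inhibition above the hit threshold that was computed for the earlier primary screen, cut at about 30% in these data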;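 further: 0% = S1P-stimulated wells and 100% = unstimulated DMSO-only wells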
S1P4 agonist cf: S1P4 receptor agonists, retest, confirmation, cell-based, high throughput | actives 7% (n = 740) | shares compounds with S1P4 agonist | S1P4 agonist cell-based reporter assay | AID 1523, 2009 | activation, % at 4.98 µM; in the data active means activation above about 12%;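 further: 0% = vehicle and 100% = full reference agonist response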
S1P1 agonist: S1P1 receptor agonists, human, counter-screen for S1P4 agonist project, cell-based | shares compounds with S1P4 agonist | S1P1 agonist cell-based assay, activation | activation, % at 4.98 µM | actives 4% (n = 740); in the data active means activation above about 21%;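 further: 0% = vehicle wells and 100% = reference agonist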
Target sequence (P21453 whole entry, looked up): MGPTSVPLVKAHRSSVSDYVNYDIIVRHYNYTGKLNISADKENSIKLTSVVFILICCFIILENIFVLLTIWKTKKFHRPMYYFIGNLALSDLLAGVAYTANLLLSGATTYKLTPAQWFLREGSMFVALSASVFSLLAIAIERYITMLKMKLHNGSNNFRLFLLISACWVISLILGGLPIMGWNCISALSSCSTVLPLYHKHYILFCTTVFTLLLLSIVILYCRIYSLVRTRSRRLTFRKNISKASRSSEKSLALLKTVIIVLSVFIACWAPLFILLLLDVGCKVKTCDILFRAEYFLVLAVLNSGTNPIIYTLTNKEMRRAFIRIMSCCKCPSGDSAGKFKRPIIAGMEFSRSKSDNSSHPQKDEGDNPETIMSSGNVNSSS
S1P4 antag conf: S1P4 receptor antagonists, human, confirmation, cell-based; S1P4-expressing cell line, antagonist mode, reporter read-out; inhibition, % at 4.98 µM; AID 1524, 2009; actives 71% (n = 520); shares compounds with S1P4 antagonist; in the data active means inhibition above about 30%
S1P1 antag: S1P1 receptor antagonists, human, counter-screen for S1P4 antagonist project, cell-based. actives 37% (n = 520). cell-based S1P1 antagonist counterscreen, inhibition. inhibition, % at 4.98 µM. shares compounds with S1P4 antagonist; in the data active means inhibition above about 40%;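 further: receptor stimulated with S1P near its EC80; 0% = agonist stimulated wells and 100% = vehicle only wells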
Active calls of the source: *; i = inactive; nt = no result given. Most compounds without a hit are left out; they make up all but 1.2% or so of the library.

SMILES	HMGR II inh	Rad51 HR inh	S1P3 antag-1	S1P4 agonist	S1P4 antagonist	Calb biofilm kill	S1P3 antag-2	others
O=C(Nc1ccc(N2CCOCC2)cc1)C1(c2ccc(Cl)cc2)CCC1	-4	-4	-21	-2	-3	7	nt
CCCS(=O)(=O)N1CCN(Cc2ccccc2OCC)CC1	2	9	18	0	-10	nt	nt
Cc1ccc(NS(=O)(=O)c2cc(C(=O)NCCSC3CCCCC3)ccc2C)cc1	4	-4	nt	-2	11	nt	nt
N#Cc1ccc(NC(=S)Nc2ccccc2)cc1	-3	-8	-9	2	-16	8	nt
Cc1nnc2sc(-c3cccc(NC(=O)c4ccc(-c5cccc(Cl)c5)o4)c3)nn12	nt	nt	-3	-2	-44	nt	nt
CN1C(=O)OC2(C)CCc3ccccc3C12C (stereo not drawn)	-1	-30	22	22*	-16	nt	nt	S1P4 agonist cf=-1;S1P1 agonist=-2
O=C(Nc1ccc(Cl)cc1)Nc1cccc2nsnc12	nt	nt	29*	-1	0	18	16
O=C(/C=C/c1ccco1)Nc1sc2c(c1C(=O)O)CCC2	0	-2	nt	0	-16	nt	nt
CCCc1nc2c(=O)n(C)c(=O)nc-2n(C)n1	-1	nt	72*	2	54*	4	107*	S1P4 antag conf=89*;S1P1 antag=56*
COc1cc(NC(=O)CN2C(=O)CN(C)C2=O)c(C)cc1[N+](=O)[O-]	-3	5	-13	0	-1	8	nt
CCCCNC(=O)/C(C#N)=C/c1ccc2c(c1)OCCO2	0	-6	2	1	0	13	nt
COC(=O)c1scc2c(=O)cc(C(F)(F)F)[nH]c12	nt	4	32*	1	35*	20	24	S1P4 antag conf=69*;S1P1 antag=51*
Cc1ccc(Oc2ccc(C=O)cn2)cc1	1	-13	34*	-1	-19	12	-19
O=C(CN1C(=O)S/C(=C/c2cc(Br)cs2)C1=O)N1CCOCC1	-3	-16	3	0	-13	13	nt
CCCCNc1ccc2c3c(cccc13)C(=O)N(CCCC)C2=O	nt	i	47*	0	45*	13	59*	S1P4 antag conf=67*;S1P1 antag=98*
Cc1ccc(S(=O)(=O)N2CCC(C(=O)OCC(=O)N3CCc4ccccc43)CC2)cc1	-3	9	-8	-3	-18	nt	nt
CC(C)(C)NC(=S)N/N=C\c1ccc(-c2ccc([N+](=O)[O-])cc2)o1	nt	-317	70*	-3	45*	13	73*	S1P4 antag conf=83*;S1P1 antag=134*
O=C(Nc1ccc(Br)cc1)C(c1ccccc1)c1ccccc1	-7	-6	57*	-1	1	24	69*
COC(=O)CC1C(=O)NC2CCCCC2N1C(=O)CCl (stereo not drawn)	nt	nt	1	-1	-19	5	nt
CCOC(=O)N1CCC(N(CCN(C)C)C(=S)Nc2cc(Cl)cc(Cl)c2)CC1	-2	14	29*	1	2	10	9
